Assay results as given in ChEMBL document CHEMBL1143036, “Potential anti-inflammatory actions of the elmiric (lipoamino) acids” (2007).
The source made the active and inactive calls. No cut-off for these calls is given here.

What was measured:
RAW264.7 [1] = assay: Antiproliferative activity against LPS-induced mouse RAW264.7 cells assessed as number of cells at 0.1 uM after 48 hrs; assay type: functional
In short: (§1)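 RAW264.7 mouse macrophages were seeded at 500 cells/well and held 24 h at 37°C in 5% CO2. Compound was added (n=4 wells), then LPS solution (1 ug/ml) 1 h later, followed by 48 h incubation. Cell number was read as ATP luminescence (CellTiter-Glo), which is linear with cell count. Values are four-well means, […].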

RAW264.7 [2] = assay: Antiproliferative activity against LPS-induced mouse RAW264.7 cells assessed as number of cells at 1 uM after 48 hrs; assay type: functional; in short: as §1
RAW264.7 [3] = assay: Antiproliferative activity against LPS-induced mouse RAW264.7 cells assessed as number of cells at 10 uM after 48 hrs; assay type: functional; in short: as §1
RAW264.7 [4] = assay: Effect on iPGE2 level in LPS-induced mouse RAW264.7 cells at 10 uM by ELISA; assay type: functional
In short: (§2)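 RAW cells were seeded at 20,000/well and cultured 20 h at 37°C in 5% CO2, then washed and placed in serum-free RPMI. Compounds were added in DMSO at 1 or 10 uM final (N=3). LPS solution (1 ug/ml) was added 30 min later, with a further 2 h incubation. Centrifuged media were assayed by enzyme immunoassay for immunoreactive PGE and PGJ2 (pg/ml); the ratio is iPGJ/iPGE.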

RAW264.7 [5] = assay: Effect on iPGE2 level in LPS-induced mouse RAW264.7 cells at 1 uM by ELISA; assay type: functional; in short: as §2
RAW264.7 [6] = assay: Effect on iPGJ2 level in LPS-induced mouse RAW264.7 cells at 1 uM by ELISA; assay type: functional; in short: as §2
RAW264.7 [7] = assay: Ratio of iPGJ2 to iPGE in LPS-induced mouse RAW264.7 cells at 10 uM by ELISA; assay type: functional; in short: as §2
RAW264.7 [8] = assay: Ratio of iPGJ2 to iPGE in LPS-induced mouse RAW264.7 cells at 1 uM by ELISA; assay type: functional; in short: as §2
RAW264.7 [9] = assay: Effect on iPGJ2 level in LPS-induced mouse RAW264.7 cells at 10 uM by ELISA; assay type: functional; in short: as §2
Mus musculus [10] = assay: Reduction of phorbol ester-induced ear edema in CD1 mouse assessed as ear thickness at 200 ug/ear; assay type: functional; design: scale not given: the % may be the effect or the level left
In short: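 Male CD-1 mice (34–40 g), topically dosed at 200 ug/ear in 10 ul acetone on the ipsilateral ear, with acetone alone on the contralateral ear. Phorbol ester was the edema inducer. Ear thickness was read by digital micrometer and expressed as the ipsilateral minus contralateral difference in microns. N = 8; paired t-test against vehicle.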

Mus musculus [11] = assay: Reduction of phorbol ester-induced ear edema in CD1 mouse assessed as ear thickness; assay type: functional, organism-based

Compound | Activity (RAW264.7 [1]) | Cell number (RAW264.7 [2]) | Cell number (RAW264.7 [3]) | Activity (RAW264.7 [4]) [pg/mL] | Activity (RAW264.7 [5]) [pg/mL] | Activity (RAW264.7 [6]) [pg/mL] | Ratio (RAW264.7 [7]) | Ratio (RAW264.7 [8]) | Activity (RAW264.7 [9]) [pg/mL] | Activity (Mus musculus [10]) [%] | Activity (Mus musculus [11])
CCCCCCCCCCCCCCCC(=O)N[C@@H](C)C(=O)O | 4541 | 4670 | 432 | 232 | 251 | 261 | 17 | 1 |  |  | 
CCCCCCCCCCCCCCCC(=O)N[C@H](C)C(=O)O |  |  |  | 319 | 256 | 281 | 9 | 1 | 3079 |  | 
CCCCC/C=C\C/C=C\C/C=C\C/C=C\CCCC(=O)N[C@@H](C)C(=O)O | 4781 | 4735 | 2110 | 652 | 241 | 2345 | 62 | 9 | 41059 |  | 
CCCCC/C=C\C/C=C\C/C=C\CCCCC(=O)N[C@@H](C)C(=O)O | 4247 | 4557 | 2696 |  |  |  |  |  |  |  | 
COc1ccc2cc([C@H](C)C(=O)O)ccc2c1 [NAPROXEN] |  |  |  | 75 |  |  | 1 |  | 70 |  | 
CCCCC/C=C\C/C=C\C/C=C\CCCCC(=O)NCC(=O)O | 5435 | 5700 | 6602 | 289 | 127 | 5040 | 277 | 39 | 80205 |  | 
CCCCC/C=C\C/C=C\C/C=C\C/C=C\CCCCCC(=O)NCC(=O)O | 5131 | 5310 | 3574 |  |  |  |  |  |  |  | 
CCCCC/C=C\C/C=C\C/C=C\C/C=C\CCCC(=O)N[C@H](C)C(=O)O |  |  |  | 269 | 124 | 1496 | 104 | 12 | 28224 |  | 
CCCCC/C=C\C/C=C\C/C=C\CCCCCCC(=O)NCC(=O)O | 5486 | 5563 | 647 |  |  |  |  |  |  |  | 
CCCCC/C=C\C/C=C\CCCCCCCCCC(=O)NCC(=O)O | 2945 | 5738 | 609 |  |  |  |  |  |  |  | 
CCCCCCCCCCCCCCCCCC(=O)NCC(=O)O |  |  |  | 126 | 121 | 201 | 1 | 1 | 159 |  | 
CCCCC/C=C\C/C=C\C/C=C\C/C=C\CCCCCC(=O)N[C@@H](C)C(=O)O | 4668 | 4415 | 618 |  |  |  |  |  |  |  | 
CCCCCCCC/C=C\CCCCCCCC(=O)N[C@@H](C)C(=O)O | 3637 | 4533 | 422 |  |  |  |  |  |  |  | 
CCCCC/C=C\C/C=C\CCCCCCCCCC(=O)N[C@@H](C)C(=O)O | 3641 | 4397 | 605 |  |  |  |  |  |  |  | 
CCCCCCCCCCCCCCCC(=O)NCC(=O)O [PALMITOYL GLYCINE] | 5120 | 5524 | 5108 | 128 | 103 | 219 | 3 | 2 | 401 |  | 
CCCCC/C=C\C/C=C\CCCCCCCC(=O)N[C@@H](C)C(=O)O | 3955 | 4233 | 621 |  |  |  |  |  |  |  | 
CCCCC/C=C\C/C=C\CCCCCCCC(=O)NCC(=O)O [LINOLEOYL GLYCINE] | 5979 | 4595 | 713 |  |  |  |  |  |  |  | 
CCCCCCCC/C=C\CCCCCCCC(=O)NCC(=O)O [OLEOYL GLYCINE] | 5172 | 5557 | 425 |  |  |  |  |  |  |  | 
CCCCC/C=C\C/C=C\C/C=C\C/C=C\CCCC(=O)NCC(=O)O [ARACHIDONOYL GLYCINE] | 5630 | 6156 | 591 | 425 | 273 | 40407 | 229 | 147 | 97830 | 40 | 
O=C1CCN(c2ccccc2)N1 |  |  |  |  |  |  |  |  |  |  | inactive
CCCCC/C=C\C/C=C\C/C=C\CCCCCCC(=O)N[C@@H](C)C(=O)O | 4326 | 4680 | 637 |  |  |  |  |  |  |  | 
